Assay results published in the M2OR odorant receptor database.

Assays:
Conditions in all cases: stereoisomer not certain
OR51I2 (Homo sapiens) = target: T1, OR51I2 (Homo sapiens) (UniProt Q9H344)
T1 sequence (whole entry): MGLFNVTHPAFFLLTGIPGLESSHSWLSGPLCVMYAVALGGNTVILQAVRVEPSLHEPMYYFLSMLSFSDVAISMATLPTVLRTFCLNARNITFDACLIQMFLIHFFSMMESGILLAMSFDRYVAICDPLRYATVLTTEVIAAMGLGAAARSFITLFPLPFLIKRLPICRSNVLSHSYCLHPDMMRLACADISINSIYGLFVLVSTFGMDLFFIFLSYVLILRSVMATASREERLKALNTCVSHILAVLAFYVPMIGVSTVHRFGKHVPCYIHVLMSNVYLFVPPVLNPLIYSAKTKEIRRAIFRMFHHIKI
How it was run: (§1)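 Each entry records the cell line, G-protein, co-transfected protein and tags used. Methods varied with the source, often transient luciferase assays in mammalian cell lines. A receptor–molecule pair is called responsive (active) if the original authors judged its signal statistically different from baseline and non-responsive (inactive) otherwise.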

OR51J1 (Homo sapiens) = target: T2, OR51J1 (Homo sapiens) (UniProt Q9H342)
T2 sequence (whole entry): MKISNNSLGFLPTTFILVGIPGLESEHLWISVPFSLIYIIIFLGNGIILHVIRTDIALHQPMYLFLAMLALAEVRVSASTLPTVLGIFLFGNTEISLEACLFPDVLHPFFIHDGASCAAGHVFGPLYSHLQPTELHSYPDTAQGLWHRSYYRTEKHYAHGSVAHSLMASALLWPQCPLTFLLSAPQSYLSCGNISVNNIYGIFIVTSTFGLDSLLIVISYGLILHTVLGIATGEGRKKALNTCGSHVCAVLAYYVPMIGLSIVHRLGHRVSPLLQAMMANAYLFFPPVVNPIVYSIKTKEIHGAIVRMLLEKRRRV
How it was run: as §1

OR51L1 (Homo sapiens) = target: T3, OR51L1 (Homo sapiens) (UniProt Q8NGJ5)
T3 sequence (whole entry): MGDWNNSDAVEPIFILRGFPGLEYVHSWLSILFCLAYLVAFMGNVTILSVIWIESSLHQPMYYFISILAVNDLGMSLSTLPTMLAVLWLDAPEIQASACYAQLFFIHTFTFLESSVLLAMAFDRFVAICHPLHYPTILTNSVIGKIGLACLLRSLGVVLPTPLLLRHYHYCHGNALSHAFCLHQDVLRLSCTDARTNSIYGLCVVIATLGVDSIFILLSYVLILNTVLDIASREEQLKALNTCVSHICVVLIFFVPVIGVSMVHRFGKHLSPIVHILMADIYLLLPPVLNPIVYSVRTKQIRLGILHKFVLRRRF
How it was run: as §1

OR51M1 (Homo sapiens) = target: T4, OR51M1 (Homo sapiens) (UniProt Q9H341)
T4 sequence (whole entry): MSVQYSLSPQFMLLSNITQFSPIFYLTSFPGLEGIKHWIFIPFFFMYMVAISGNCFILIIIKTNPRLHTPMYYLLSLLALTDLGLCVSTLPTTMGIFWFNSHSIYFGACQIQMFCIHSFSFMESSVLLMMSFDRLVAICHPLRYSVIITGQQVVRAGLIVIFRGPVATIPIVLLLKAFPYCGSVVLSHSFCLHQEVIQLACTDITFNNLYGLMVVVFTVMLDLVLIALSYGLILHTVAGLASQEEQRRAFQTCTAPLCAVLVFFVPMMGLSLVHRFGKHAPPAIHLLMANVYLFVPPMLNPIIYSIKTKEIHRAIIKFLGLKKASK
How it was run: as §1

OR51Q1 (Homo sapiens) = target: T5, OR51Q1 (Homo sapiens) (UniProt Q8NH59)
T5 sequence (whole entry): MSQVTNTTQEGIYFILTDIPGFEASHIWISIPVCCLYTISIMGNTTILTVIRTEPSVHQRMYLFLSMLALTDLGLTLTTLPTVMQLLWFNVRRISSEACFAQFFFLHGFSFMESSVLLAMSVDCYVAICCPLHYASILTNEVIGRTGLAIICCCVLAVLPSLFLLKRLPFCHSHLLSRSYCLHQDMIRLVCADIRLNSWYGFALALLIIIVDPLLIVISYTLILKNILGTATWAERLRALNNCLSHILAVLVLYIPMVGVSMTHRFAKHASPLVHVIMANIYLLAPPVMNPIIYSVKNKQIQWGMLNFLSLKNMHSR
How it was run: as §1

OR51S1 (Homo sapiens) = target: T6, OR51S1 (Homo sapiens) (UniProt Q8NGJ8)
T6 sequence (whole entry): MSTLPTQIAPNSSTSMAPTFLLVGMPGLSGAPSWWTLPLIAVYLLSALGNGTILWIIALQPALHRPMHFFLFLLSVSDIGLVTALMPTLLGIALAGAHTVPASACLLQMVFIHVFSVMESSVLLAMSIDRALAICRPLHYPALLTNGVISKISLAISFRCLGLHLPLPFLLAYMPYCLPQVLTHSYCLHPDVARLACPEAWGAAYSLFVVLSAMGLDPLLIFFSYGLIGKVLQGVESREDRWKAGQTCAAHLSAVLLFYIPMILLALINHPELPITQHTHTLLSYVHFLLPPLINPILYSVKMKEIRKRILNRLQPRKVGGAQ
How it was run: as §1

OR51T1 (Homo sapiens) = target: T7, OR51T1 (Homo sapiens) (UniProt Q8NGJ9)
T7 sequence (whole entry): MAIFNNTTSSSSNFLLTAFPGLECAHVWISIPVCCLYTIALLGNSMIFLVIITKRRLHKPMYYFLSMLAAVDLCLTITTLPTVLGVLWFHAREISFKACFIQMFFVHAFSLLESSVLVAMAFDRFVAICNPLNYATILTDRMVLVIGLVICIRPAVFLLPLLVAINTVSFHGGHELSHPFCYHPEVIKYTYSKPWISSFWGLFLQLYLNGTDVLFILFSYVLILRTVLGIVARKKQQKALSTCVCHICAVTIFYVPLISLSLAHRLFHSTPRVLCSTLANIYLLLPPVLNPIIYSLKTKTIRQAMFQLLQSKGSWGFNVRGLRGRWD
How it was run: as §1

OR51V1 (Homo sapiens) = target: T8, OR51V1 (Homo sapiens) (UniProt Q9H2C8)
T8 sequence (whole entry): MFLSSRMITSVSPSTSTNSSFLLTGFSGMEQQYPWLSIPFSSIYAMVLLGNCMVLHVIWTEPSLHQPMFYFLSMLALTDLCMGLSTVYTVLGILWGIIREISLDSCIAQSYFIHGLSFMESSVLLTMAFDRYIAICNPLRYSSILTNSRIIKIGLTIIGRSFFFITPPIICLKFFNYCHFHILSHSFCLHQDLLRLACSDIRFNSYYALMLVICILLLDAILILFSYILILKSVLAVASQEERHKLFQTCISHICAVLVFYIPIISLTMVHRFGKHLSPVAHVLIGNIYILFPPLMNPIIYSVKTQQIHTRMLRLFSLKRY
How it was run: as §1

OR52A1 (Homo sapiens) = target: T9, OR52A1 (Homo sapiens) (UniProt Q9UKL2)
T9 sequence (whole entry): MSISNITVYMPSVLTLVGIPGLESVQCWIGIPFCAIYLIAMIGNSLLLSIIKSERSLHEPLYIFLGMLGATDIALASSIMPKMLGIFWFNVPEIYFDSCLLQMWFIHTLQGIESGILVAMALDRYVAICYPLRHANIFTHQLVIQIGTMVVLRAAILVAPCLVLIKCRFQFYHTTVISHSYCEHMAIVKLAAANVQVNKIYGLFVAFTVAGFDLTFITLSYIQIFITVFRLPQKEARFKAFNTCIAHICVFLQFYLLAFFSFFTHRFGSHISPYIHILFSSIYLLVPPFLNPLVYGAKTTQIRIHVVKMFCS
How it was run: as §1

OR52A4P (Homo sapiens) = target: T10, OR52A4P (Homo sapiens) (UniProt A6NMU1)
T10 sequence (whole entry): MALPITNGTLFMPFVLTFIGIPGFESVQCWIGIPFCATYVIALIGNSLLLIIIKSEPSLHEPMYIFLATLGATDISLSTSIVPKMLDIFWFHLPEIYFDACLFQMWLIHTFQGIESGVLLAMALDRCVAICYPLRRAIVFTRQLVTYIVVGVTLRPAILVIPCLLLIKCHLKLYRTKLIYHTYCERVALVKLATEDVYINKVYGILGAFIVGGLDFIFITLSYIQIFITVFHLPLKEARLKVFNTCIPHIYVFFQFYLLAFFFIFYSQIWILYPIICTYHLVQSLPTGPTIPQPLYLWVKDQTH
How it was run: as §1

Measured: odorant receptor agonist call

CC(=O)c1c(C)c([N+](=O)[O-])c(C(C)(C)C)c([N+](=O)[O-])c1C
inactive: OR51I2 (Homo sapiens) | OR51J1 (Homo sapiens) | OR51L1 (Homo sapiens) | OR51M1 (Homo sapiens) | OR51Q1 (Homo sapiens) | OR51S1 (Homo sapiens) | OR51T1 (Homo sapiens) | OR51V1 (Homo sapiens) | OR52A1 (Homo sapiens) | OR52A4P (Homo sapiens)

CC1=C(O)C(=O)C(C)O1 (configuration not stated)
inactive: OR51I2 (Homo sapiens) | OR51J1 (Homo sapiens) | OR51L1 (Homo sapiens) | OR51M1 (Homo sapiens) | OR51Q1 (Homo sapiens) | OR51S1 (Homo sapiens) | OR51V1 (Homo sapiens) | OR52A1 (Homo sapiens)

CCCCCCC(C)=O
inactive: OR51L1 (Homo sapiens)

CC1=NC(C)C(C)S1 (configuration not stated)
inactive: OR51I2 (Homo sapiens) | OR51J1 (Homo sapiens) | OR51L1 (Homo sapiens) | OR51M1 (Homo sapiens) | OR51Q1 (Homo sapiens) | OR51S1 (Homo sapiens) | OR51V1 (Homo sapiens) | OR52A1 (Homo sapiens)

CCCCCC1CCCC(=O)O1 (configuration not stated)
inactive: OR51I2 (Homo sapiens) | OR51J1 (Homo sapiens) | OR51L1 (Homo sapiens) | OR51M1 (Homo sapiens) | OR51Q1 (Homo sapiens) | OR51S1 (Homo sapiens) | OR51T1 (Homo sapiens) | OR51V1 (Homo sapiens) | OR52A1 (Homo sapiens) | OR52A4P (Homo sapiens)

O=c1ccc2ccccc2o1
inactive: OR51L1 (Homo sapiens)

CCCCCCOC(C)=O
inactive: OR51L1 (Homo sapiens)

CCC1OC(C)=C(O)C1=O (configuration not stated)
inactive: OR51I2 (Homo sapiens) | OR51J1 (Homo sapiens) | OR51L1 (Homo sapiens) | OR51M1 (Homo sapiens) | OR51Q1 (Homo sapiens) | OR51S1 (Homo sapiens) | OR51V1 (Homo sapiens) | OR52A1 (Homo sapiens)
